Measured values of several laboratories.
Each line is one published result; the experiments were not run side by side.
Observed: cell growth or viability

Cc1ccc(NNc2nc3ccc(Br)cc3c(=O)n2-c2ccccc2)cc1 — IC50 (NIH3T3; MTT; 48 h): 14.8 µM
Cc1cc(Nc2ncnc3ccc(NC4=NC(C)(C)CO4)cc23)ccc1Oc1ccn2ncnc2c1 — IC50 (NCI-H2170; ATP luminescence): 0.088 µM
CCCCC(=O)Nc1ncc(-c2ccc3ncn(CCC)c(=O)c3c2)cn1 — IC50 (A549; CCK-8; 72 h): 1.25 µM
Nc1cc2cccnc2c2ncccc12 — IC50 (HFF-1; MTT; 48 h; dark): 13 µM
COc1ccccc1/C=N/N=C1\C(=O)Nc2ccccc21 — IC50 (HUVEC; MTT; 24 h): 235 mg/L
O=C(Nc1ccc(-c2ccc3ncn(Cc4ccc5c(c4)OCO5)c(=O)c3c2)cn1)c1ccccc1 — IC50 (A549; CCK-8; 72 h): > 10 µM
COc1cc(C(=O)c2nc(-c3ccc4cc[nH]c4c3)c[nH]2)cc(OC)c1OC — IC50 (PC-3; MTS; 72 h): 0.0202 µM
CC1=CC(=O)C(C(C)C)=CC1=O — IC50 (U-251; SRB; 48 h): 36.9 µM
CCCCC(=O)Nc1ccc(-c2cnc3ccn(CCC)c(=O)c3c2)cn1 — IC50 (A549; CCK-8; 72 h): > 10 µM
CC(=O)O[C@H]1[C@H](OC(C)=O)[C@@H](Nc2cc3cccnc3c3ncccc23)OC[C@@H]1OC(C)=O — IC50 (HFF-1; MTT; 48 h; dark): 14 µM
NNc1nc2c(Cl)cc(Cl)cc2c(=O)n1-c1ccc(Cl)cc1 — IC50 (NIH3T3; MTT; 48 h): 48.6 µM
CS(=O)(=O)CCNCc1ccc(-c2ccc3ncnc(Nc4ccc(OCc5cccc(F)c5)c(Cl)c4)c3c2)o1 — IC50 (NCI-H2170; ATP luminescence): 0.122 µM
CCCCn1cnc2ccc(-c3ccc(NC(=O)Nc4ccccc4)nc3)cc2c1=O — IC50 (A549; CCK-8; 72 h): 1.24 µM
Cc1c(C)c2c(c(C)c1O)CCC(C)(COc1ccc(CC3SC(=O)NC3=O)cc1)O2 (centres unmarked) — IC50 (NIH3T3; 96 h; 3D culture): 246 µM
NNc1nc2ccc(Br)cc2c(=O)n1-c1ccccc1 — IC50 (NIH3T3; MTT; 48 h): 102 µM
O=C1Nc2ccccc2/C1=N/N=C/c1cccc([N+](=O)[O-])c1 — IC50 (HUVEC; MTT; 24 h): 221 mg/L
CC(=O)Nc1ccc(O)cc1 — IC50 (NIH3T3; 96 h; 3D culture): 277 µM
CCCCn1cnc2ccc(-c3ccc(NC(=O)NCCc4ccccc4)nc3)cc2c1=O — IC50 (A549; CCK-8; 72 h): > 10 µM
CN(C)C(=O)Nc1nc2c(Cl)cc(Cl)cc2c(=O)n1-c1ccccc1 — IC50 (NIH3T3; MTT; 48 h): 38.2 µM
COc1cc(C(=O)c2nc(-c3cccc4[nH]ccc34)c(C)[nH]2)cc(OC)c1OC — IC50 (PC-3; MTS; 72 h): 0.0192 µM
